The record followed here is paper PMC7559020 (ACS infectious diseases, 2020).

In series [1] the test system is ZIKV. Kind of series: Viral titer reduction assay, ZIKV in A549 cells. Type of series: cell-based, Zika virus. In short, it runs like this:
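ZIKV infection of human A549 lung carcinoma cells with test compound over a dose range. Virus titre reduction measured, run in triplicate. EC50 obtained by nonlinear regression fit of the dose–response curve.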

For series [2], the system named is A549 cells. Briefly: WST-8 cell proliferation. The settings on record: read-out: CC50 (A549); cell viability, A549 cells, 48 h.
Series [3] has as its system DENV2. Briefly: Viral plaque reduction assay, DENV2 in A549 cells. In kind it is cell-based. The settings on record: read-out: EC50-DN2 (A549).
The nature of series [4]: Repeated oral dosing toxicity in mice. The settings on record: repeated oral dosing 40 mg/kg/day for 7 days, N = 6. In kind it is in vivo, mouse.
In series [5] the target is MBP-NS3 F46A (Dengue virus type 2, UniProt P29990, F1521A). Type of series: binding, DENV2. The note with it: F46A vs WT.
Series [6] has as its target viral NS3 protease (Dengue virus type 2, UniProt P29990). Kind of series: Protein thermal shift assay. In kind it is binding. The note with it: PTSA.
Series [7] relates to MBP-NS3 I25A. The note with it: I25A vs WT.
The test system of series [8] is ZIKV. Briefly: Time of addition experiment, ZIKV titer by plaque forming assay. The note with it: 0.75 μM added at time points postinfection, titers at 48 h. In kind it is cell-based, Zika virus.
For series [9], the target named is MBP-NS3 H60A (Dengue virus type 2, UniProt P29990, H1535A). In kind it is binding, DENV2. The note with it: H60A vs WT.
Series [10] deals with ZIKV. Kind of series: qRT-PCR of viral RNA from ZIKV-infected A549 cells. In kind it is cell-based, Zika virus.
The target of series [11] is MBP-NS3 Y23A (Dengue virus type 2, UniProt P29990, Y1498A). In kind it is binding, DENV2. The note with it: Y23A vs WT.
In series [12] the target is MBP-NS3 L58A (Dengue virus type 2, UniProt P29990, L1533A). Briefly: SPR binding to MBP-NS3 mutant L58A. Set-up: species or system DENV2. The note with it: L58A vs WT.
A short description of series [13]: WST-8 cell proliferation. The note with it: human.
Series [14] deals with 3D organoids. Kind of series: Toxicity on 3D mini-brain organoids. Type of series: cell-based, human. The note with it: 1.5 μM.
The subject of series [15] is ZIKV. Kind of series: ZIKV infection of 3D mini-brain organoids. Type of series: cell-based, Zika virus. The note with it: 1.5 μM.
The test system of series [16] is ZIKV. Kind of series: ZIKV inhibition in human neural progenitor cells. The settings on record: human iPSC-derived neural progenitor cells, IFA and qRT-PCR. Type of series: cell-based, Zika virus.
Series [17] relates to ZIKV. Kind of series: Immunofluorescence assay. Type of series: cell-based, Zika virus. The settings on record: IFA, anti-E 4G2, A549 cells. In short, it runs like this: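 ZIKV-infected cells treated with test compound or DMSO. Viral E protein detected with mouse monoclonal pan-flavivirus anti-E 4G2 and a DyLight 488 goat anti-mouse IgG secondary. Nuclei counterstained with Hoechst.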

Series [18] relates to ZIKV NS3. Briefly: Western blot of ZIKV NS3 and polyprotein precursor in infected A549 cells. In kind it is cell-based, Zika virus. The settings on record: A549, MOI 0.1, 48 h. The method, boiled down:
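Preseeded A549 cells were treated with a dose series of test compound or DMSO and infected with ZIKV at MOI 0.1. At 48 h post-infection, cells were washed, harvested, given protease inhibitor cocktail and lysed in SDS-PAGE loading buffer (95 °C, 10 min). Blots were probed with anti-ZIKV NS3 and anti-GAPDH. PP and NS3 band intensities were normalised to GAPDH, N = 3.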

Series [19] has as its system DENV2 replicon. Briefly: DENV2 replicon assay. Type of series: cell-based. The note with it: Dengue virus, DENV2, BHK-21, 48 h, read-out: EC50-DN2 (DENV2 replicon cell line).
In series [20] the target is DENV2 NS2B–NS3 protease (Dengue virus type 2, UniProt P29990). Kind of series: NS2B–NS3 protease inhibition assay. Type of series: biochemical.
For series [21], the system named is ZIKV. Briefly: ZIKV viremia mouse model. Type of series: in vivo, Zika virus. The note with it: data not shown.
[22] abbreviates: read-out: EC50-ZK (A549), virus production, A549 cells.
Where [23] appears, read: virus production, A549 cells, 48 h postinfection.
[24] abbreviates: Zika virus, A549, read-out: EC50-ZK (A549).

Each structure is given as a SMILES string. Read-outs that look alike come from different tables or passages of the source.

Turning to `Nc1ccc(NC(=O)c2cc(Cl)ccc2O)c(Cl)c1` [HJC0129], the EC50 in series [1] (setting [22]) and in [3] (setting [23]) was greater than 30 µM each time. The CC50 in [2] was found to be 176 µM.
For the molecule `NCCCOc1ccc(Cl)cc1C(=O)Nc1ccc([N+](=O)[O-])cc1Cl` [HJC0308], the EC50 in series [1] (setting [22]) came to 6.2 µM; in [3] (setting [23]), 1.4 µM. The 50% cytotoxic concentration (CC50) in series [2] was 17.7 µM.
With `O=C(Nc1ccc([N+](=O)[O-])cc1Cl)c1cccc([N+](=O)[O-])c1O` [JMX0207, N-(2-Chloro-4-nitrophenyl)-2-hydroxy-3-nitrobenzamide], in [4], the signs of toxicity result is “did not display any sign of toxicity”. Further, the “effect of mutation on binding affinity” value in series [5] and in series [11] was “do not have any effect” in each case. Besides, in [6], the “increase in Tm of the viral protein” value was determined as 0.75 °C. In addition, the “reduction of binding affinity by mutation” value in series [7] and in [9] was 2- to 3 fold each time. Besides, the “reduction of ZIKV titer by time of addition” value in series [8] is “equally effective in reducing ZIKV titer even at 24 h postinfection”. The “ZIKV RNA copy number” value in series [10] is on record as “significantly reduced the ZIKV RNA copy number in a dose-dependent manner”. Also, the “effect of mutation on binding” value in [12] was “abolished the binding”. Further, the EC50 is 0.3 µM in series [1] (setting [24]) and 0.31 µM in series [3] (Dengue virus, DENV2, A549, 48 h). Moreover, the CC50 at 48 h in [13] came to 31.9 µM. For the same molecule, in series [14], the “toxic effect on 3D organoids” value was “did not have any toxic effect”. The “ZIKV production from 3D organoids” value in series [15] (PFU assay, 5 dpi) is listed as “significantly inhibited”. Further, the “protection of organoid slices from ZIKV infection (immunostaining)” value in [15] (ZIKV PRVABC59, anti-E 4G2) is “nearly completely protected the organoids from ZIKV infection”. Besides, the “ZIKV infection in the 3D organoid” value in series [15] (ZIKV-Venus, MOI 1, fluorescence imaging 7 dpi, vs DMSO) is given as “completely abolished ZIKV infection”. In addition, the “ZIKV protein expression and RNA synthesis in HNPCs” value in series [16] was “effectively inhibited”. Also, the ZIKV antigen production result in series [17] is listed as “greatly reduced ZIKV antigen production”. Further, in series [18], the “high MW protein (unprocessed viral polyprotein precursor, PP)” value is on record as “dose-dependent increase”. For the same molecule, the “viral NS3 protein production” value in [18] is listed as “dose-dependent reduction”.
In the case of `CN1CCN(CCOc2ccc(Cl)cc2C(=O)Nc2ccc([N+](=O)[O-])cc2Cl)CC1` [HJC0365], the results for the 50% effective concentration (EC50) in series [1] (setting [22]) and in [3] (setting [23]) were 6 µM and 6.4 µM, respectively. In series [2], the CC50 worked out at 177 µM.
The like results for `CN1CCC(Oc2ccc(Cl)cc2C(=O)Nc2ccc([N+](=O)[O-])cc2Cl)CC1` [HJC0381] were, in that order, 3.9 µM, 1.2 µM and 91.1 µM.
As for `O=C(Nc1ccc([N+](=O)[O-])cc1Cl)c1cc(Cl)ccc1O` [Niclosamide, reference compound], the values for the EC50 in series [19] and in series [1] (setting [24]) were 2 µM and 0.48 µM, respectively. In series [20], this molecule had an IC50 of 21.6 µM. Moreover, the “in vivo antiviral efficacy toward ZIKV” value in [21] is “did not show appreciable in vivo antiviral efficacy”.
Consider `O=C(Nc1ccc2c(c1)S(=O)(=O)C=C2)c1cc(Cl)ccc1O` [HJC0149], for which the EC50 in series [1] (setting [22]) is 1.1 µM; in [3] (setting [23]) it was 0.9 µM. In addition, the CC50 in series [2] was found to be 241 µM.
Consider `NCCCCOc1ccc(Cl)cc1C(=O)Nc1ccc([N+](=O)[O-])cc1Cl` [HJC0431], for which the EC50 was found to be 0.36 µM in series [1] (setting [22]) and 2.2 µM in series [3] (setting [23]). For the same molecule, in [2], the CC50 turned out to be 28.4 µM.
`CC(=O)Nc1ccc(NC(=O)c2cc(Cl)ccc2O)c(Cl)c1` [HJC0140]: the EC50 in series [1] (setting [22]) and in [3] (setting [23]) was greater than 30 µM throughout.
